Results taken from ChEMBL document CHEMBL4715737, “New 1,3-thiazole derivatives and their biological and ultrastructural effects on Trypanosoma cruzi” (Eur J Med Chem, 2016).
Active and inactive are the calls of the source. The calls are words filed in the database; no cut-off is given here.

What was measured:
[1] = Cytotoxicity against BALB/c mouse splenocyte incubated for 24 hrs by [3H]-thymidine incorporation based counter beta irradiation method; format: cell-based; conditions: splenocytes
In short: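 BALB/c splenocytes, 5 × 10^6 cells/well in RPMI-1640 + 10% inactivated FBS. Compounds from 10 mg/mL DMSO stock, serially diluted to […] (units as printed), in triplicate. Saponin 0.1 mg/mL positive control; medium + DMSO negative (=100%). 3H-thymidine 1.0 added, 24 h at 37 °C, 5% CO2, beta counting; highest concentration giving >90% incorporation taken as non-toxic.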

Trypanosoma cruzi [2] = assay: Antiparasitic activity against Trypanosoma cruzi Y strain trypomastigotes assessed as reduction in parasite viability after 24 hrs by Neubauer chamber counting method; format: functional, organism-based
In short: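 Y strain trypomastigotes collected from Vero cell supernatant, plated at 4 × 10^5 per well, treated in triplicate for 24 h at 37 °C, 5% CO2; benznidazole positive control. Motile (viable) parasites counted in Neubauer chamber, untreated wells = 100%. IC50 by nonlinear regression from at least seven concentrations.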

Cruzipain = Cruzipain (Trypanosoma cruzi, UniProt P25779); assay: Inhibition of recombinant Trypanosoma cruzi cruzain using Z-FR-AMC as substrate and measured at 12 sec interval for 5 mins by fluorimetric analysis
Sequence of Cruzipain (P25779 whole entry): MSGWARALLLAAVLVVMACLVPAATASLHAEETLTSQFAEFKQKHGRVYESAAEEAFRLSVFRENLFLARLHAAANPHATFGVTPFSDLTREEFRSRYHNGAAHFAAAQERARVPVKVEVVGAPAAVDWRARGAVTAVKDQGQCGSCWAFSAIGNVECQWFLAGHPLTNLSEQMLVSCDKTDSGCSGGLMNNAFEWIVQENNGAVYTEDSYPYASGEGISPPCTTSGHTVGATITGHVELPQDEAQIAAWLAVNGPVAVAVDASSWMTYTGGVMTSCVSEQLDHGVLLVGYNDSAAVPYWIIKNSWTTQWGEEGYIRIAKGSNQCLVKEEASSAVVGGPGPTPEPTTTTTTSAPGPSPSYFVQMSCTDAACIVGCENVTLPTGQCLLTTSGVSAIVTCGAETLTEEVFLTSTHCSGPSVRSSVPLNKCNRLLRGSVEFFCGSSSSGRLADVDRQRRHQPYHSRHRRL
In short: (§1)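 Cruzain (1 nM) in 0.1 M sodium acetate pH 5.5, 0.01% Triton X-100, 1 mM β-mercaptoethanol, substrate Z-FR-AMC, no pre-incubation. Fluorescence read at 25 °C every 12 s for 5 min; rates from initial velocities versus DMSO control. Screened at 300, 200 or 100 (solubility-limited). At least two independent experiments, each in triplicate.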

[3] = Selectivity index, ratio of >90% maximum non-toxic concentration for BALB/c mouse splenocyte to IC50 for Trypanosoma cruzi Y strain trypomastigotes; format: toxicity; conditions: splenocytes, read-out: Selectivity Index
In short: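 SI computed as highest non-toxic splenocyte concentration (>90% 3H-thymidine incorporation, 24 h) divided by trypomastigote IC50 (24 h, Neubauer motility count).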

[4] = target: Cruzipain (Trypanosoma cruzi) (UniProt P25779); assay: Inhibition of recombinant Trypanosoma cruzi cruzain at 300 uM using Z-FR-AMC as substrate and measured at 12 sec interval for 5 mins by fluorimetric analysis relative to control
Sequence of Cruzipain (Trypanosoma cruzi) (P25779 123-467 limits assumed): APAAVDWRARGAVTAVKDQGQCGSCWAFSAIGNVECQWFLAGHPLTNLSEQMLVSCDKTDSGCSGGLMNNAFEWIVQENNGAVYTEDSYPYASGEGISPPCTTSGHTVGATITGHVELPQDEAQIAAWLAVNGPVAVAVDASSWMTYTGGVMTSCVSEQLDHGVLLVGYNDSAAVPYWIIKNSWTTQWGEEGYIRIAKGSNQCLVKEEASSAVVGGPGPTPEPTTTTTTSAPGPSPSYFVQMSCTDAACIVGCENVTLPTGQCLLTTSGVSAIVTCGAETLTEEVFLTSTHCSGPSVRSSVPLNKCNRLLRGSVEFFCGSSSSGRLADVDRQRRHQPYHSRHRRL
In short: as §1, with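 “(solubility-limited). Where inhibition exceeded 80%, IC50 came from seven concentrations by four-parameter variable-slope regression.” for “(solubility-limited).”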

Trypanosoma cruzi [5] = assay: Induction of morphological changes in Trypanosoma cruzi trypomastigotes assessed as contortion of parasite body and alteration in morphology and size of flagellum at 6.8 uM after 24 hrs by SEM analysis; format: functional, organism-based
In short: (§2)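 Trypomastigotes cultured 24 h in RPMI 1640 pH 7.5 with 20 mM HEPES, 10% FBS, penicillin/streptomycin plus compound at 3.4 and 6.8. Parasites washed in PBS and fixed in 2.5% glutaraldehyde/4% formaldehyde in 0.1 M cacodylate pH 6.8, then postfixed in 2% OsO4. SEM samples were ethanol-dehydrated, critical-point dried and gold-coated. TEM samples were acetone-dehydrated, epon-embedded and stained with uranyl acetate/lead citrate. Untreated controls were included.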

Trypanosoma cruzi [6] = assay: Induction of morphological changes in Trypanosoma cruzi trypomastigotes assessed as alteration in reservosomes at 3.4 to 6.8 uM after 24 hrs by TEM analysis; format: functional, organism-based; conditions: dose 3.4-6.8 µM; in short: as §2
Trypanosoma cruzi [7] = assay: Induction of morphological changes in Trypanosoma cruzi trypomastigotes assessed as cytoplasmic vacuolization at 6.8 uM after 24 hrs by TEM analysis; format: functional, organism-based; in short: as §2
Trypanosoma cruzi [8] = assay: Induction of morphological changes in Trypanosoma cruzi trypomastigotes assessed as mitochondrial swelling at 3.4 to 6.8 uM after 24 hrs by TEM analysis; format: functional, organism-based; conditions: dose 3.4-6.8 µM; in short: as §2
Trypanosoma cruzi [9] = assay: Induction of morphological changes in Trypanosoma cruzi trypomastigotes assessed as abnormal chromatin condensation at 3.4 to 6.8 uM after 24 hrs by TEM analysis; format: functional, organism-based; conditions: dose 3.4-6.8 µM; in short: as §2
Trypanosoma cruzi [10] = assay: Induction of morphological changes in Trypanosoma cruzi trypomastigotes assessed as membrane projections at 3.4 uM after 24 hrs by TEM analysis; format: functional, organism-based; in short: as §2
Trypanosoma cruzi [11] = assay: Induction of cytoplasmic vacuolization, irreversible lesions and changes in parasitic morphology in Trypanosoma cruzi trypomastigotes after 24 hrs by TEM analysis; format: functional; conditions: dose 3.4-6.8 µM; in short: as §2
Trypanosoma cruzi [12] = assay: Induction of morphological changes in Trypanosoma cruzi trypomastigotes assessed as formation of membrane blebs at 3.4 to 6.8 uM after 24 hrs by TEM analysis; format: functional, organism-based; conditions: dose 3.4-6.8 µM; in short: as §2
Trypanosoma cruzi [13] = assay: Induction of morphological changes in Trypanosoma cruzi trypomastigotes assessed as contortion of parasite body with presence of blebs in flagellum and parasite body at 3.4 uM after 24 hrs by SEM analysis; format: functional, organism-based; in short: as §2
[14] = target: Cruzipain (Trypanosoma cruzi) (UniProt P25779); assay: Inhibition of recombinant Trypanosoma cruzi cruzain at 200 uM using Z-FR-AMC as substrate and measured at 12 sec interval for 5 mins by fluorimetric analysis relative to control
In short: as §1, with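 “(solubility-limited). Where inhibition exceeded 80%, IC50 came from seven concentrations by four-parameter variable-slope regression.” for “(solubility-limited).”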

Structure (SMILES)	IC50 (Trypanosoma cruzi [2])	IC50 (Cruzipain)	inhibition [4]	MNTC at 24 h [1]	selectivity ratio [3]	also measured
CC/C(=N\Nc1nc(-c2ccc(F)cc2)cs1)c1cccc(Br)c1	146 µM	16.5 µM	95.8%	124 µM	0.8	–
O=C(Cn1ccnc1[N+](=O)[O-])NCc1ccccc1 [BENZNIDAZOLE]	–	–	–	–	15.4	–
CC/C(=N\Nc1nc(-c2ccccc2)cs1)c1cccc(Br)c1	5.51 µM	44.6 µM	80.7%	64.7 µM	11.7	–
CC/C(=N\Nc1nc(-c2ccc(Cl)cc2)cs1)c1cccc(Br)c1	140 µM	32.7 µM	90.4%	119 µM	0.8	–
CC/C(=N\Nc1nc(-c2ccc(Br)cc2)c(C)s1)c1cccc(Br)c1	5.8 µM	3.8 µM	100%	20.9 µM	3.6	–
CC/C(=N\Nc1nc(-c2ccc(Cl)c(Cl)c2)cs1)c1cccc(Br)c1	130 µM	11.3 µM	86.8%	54.9 µM	0.4	–
CC/C(=N\Nc1nc(-c2ccc([N+](=O)[O-])cc2)cs1)c1cccc(Br)c1	60 µM	–	68.9%	> 232 µM	> 3.9	–
CC/C(=N\Nc1nc(-c2ccc(-c3ccccc3)cc2)cs1)c1cccc(Br)c1	3.35 µM	–	18.1%	> 216 µM	> 64.5	–
CC/C(=N\Nc1nc(-c2cccc([N+](=O)[O-])c2)cs1)c1cccc(Br)c1	15.1 µM	14.6 µM	85.3%	23.2 µM	1.5	–
CC/C(=N\N=c1/scc(-c2ccccc2)n1-c1ccccc1)c1cccc(Br)c1	53.1 µM	–	–	50.8 µM	0.9	–
CC/C(=N\N=C(/S)Nc1ccccc1)c1cccc(Br)c1	13.3 µM	–	–	138 µM	10.4	inhibition [14]: 49.5%
CC/C(=N\NC(N)=S)c1cccc(Br)c1	2.41 µM	–	–	34.9 µM	–	–

Now from value to compound, other results behind:

IC50 (Trypanosoma cruzi [2])	IC50 (Cruzipain)	inhibition [4]	Structure (SMILES)	MNTC at 24 h [1]	selectivity ratio [3]	also measured
3.84 µM	–	72%	CC/C(=N\Nc1nc(-c2ccc(OC)cc2)cs1)c1cccc(Br)c1	120 µM	31.3	Activity (Trypanosoma cruzi [5]): Active; Activity (Trypanosoma cruzi [6]): Active; Activity (Trypanosoma cruzi [7]): Active; Activity (Trypanosoma cruzi [8]): Active; Activity (Trypanosoma cruzi [9]): Active; Activity (Trypanosoma cruzi [10]): Active; Activity (Trypanosoma cruzi [11]): Dose-dependent effect; Activity (Trypanosoma cruzi [12]): Active; Activity (Trypanosoma cruzi [13]): Active
51 µM	9.5 µM	88.2%	CC/C(=N\Nc1nc(-c2ccc3ccccc3c2)cs1)c1cccc(Br)c1	> 229 µM	> 4.5	–
59.2 µM	15.1 µM	99.7%	CC/C(=N\Nc1nc(-c2ccc(Cl)cc2Cl)cs1)c1cccc(Br)c1	54.9 µM	0.9	–
4.79 µM	0.51 µM	99.5%	CC/C(=N\Nc1nc(-c2ccccc2)c(C)s1)c1cccc(Br)c1	12.5 µM	2.6	–
76.6 µM	–	–	CC/C(=N\N=c1/scc(-c2ccc(OC)cc2)n1C)c1cccc(Br)c1	58.1 µM	0.7	inhibition [14]: 33.1%
36.3 µM	–	–	CC/C(=N\N=C(/S)NC)c1cccc(Br)c1	33.3 µM	0.9	inhibition [14]: 11.7%
16.6 µM	19.2 µM	97.7%	CC/C(=N\Nc1nc(-c2ccc(C)cc2)cs1)c1cccc(Br)c1	125 µM	7.5	–
